Assay results reported in ChEMBL document CHEMBL2424574, “Structure-activity relationships and pharmacophore model of a noncompetitive pyrazoline containing class of GluN2C/GluN2D selective antagonists” (J Med Chem, 2013).

Tests used:
[1] = biological target: Neuronal acetylcholine receptor; alpha4/beta2 (Homo sapiens) (UniProt P17787+P43681); assay: Inhibition of human nicotinic acetylcholine receptor subunit alpha-4 beta-2 expressed in Xenopus laevis oocytes assessed as inhibition of acetylcholine-induced current at 3 uM by two-electrode voltage clamp method; values are per cent of control; conditions: Oocyte
[2] = biological target: P2X purinoceptor 2 (Homo sapiens) (UniProt Q9UBL9); assay: Inhibition of human purinergic receptor P2X subunit-2 expressed in Xenopus laevis oocytes assessed as inhibition of ATP-induced current at 3 uM by two-electrode voltage clamp method; values are per cent of control; conditions: Oocyte
Sequence of P2X purinoceptor 2 (Homo sapiens) (Q9UBL9 whole entry): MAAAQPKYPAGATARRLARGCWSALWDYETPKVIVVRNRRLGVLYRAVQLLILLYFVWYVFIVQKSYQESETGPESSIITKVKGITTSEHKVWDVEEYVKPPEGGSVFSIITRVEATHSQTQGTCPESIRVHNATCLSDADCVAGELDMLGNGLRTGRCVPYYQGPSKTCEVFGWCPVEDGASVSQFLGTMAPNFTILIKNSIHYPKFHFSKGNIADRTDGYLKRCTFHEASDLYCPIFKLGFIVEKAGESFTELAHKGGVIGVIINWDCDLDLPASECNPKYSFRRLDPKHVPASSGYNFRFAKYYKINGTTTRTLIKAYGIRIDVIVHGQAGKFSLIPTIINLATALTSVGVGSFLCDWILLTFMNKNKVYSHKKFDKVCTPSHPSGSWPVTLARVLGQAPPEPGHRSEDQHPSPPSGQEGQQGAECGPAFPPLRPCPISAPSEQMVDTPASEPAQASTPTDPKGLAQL

Plasma [3] = assay: Metabolic stability in human plasma after 2 hrs; assay type: ADME, cell-free
In short: (§1)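 Stability followed in human, rat or mouse plasma over a 2-hour time course.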

[4] = biological target: Nicotinic acetylcholine receptor alpha1/beta1/gamma/delta (Mus musculus) (UniProt P04756+P09690+P02716+P04760); assay: Inhibition of mouse nicotinic acetylcholine receptor subunit alpha1beta1gammadelta expressed in Xenopus laevis oocytes assessed as inhibition of acetylcholine-induced current at 3 uM by two-electrode voltage clamp method; values are per cent of control; conditions: Oocyte
[5] = biological target: Glutamate NMDA receptor; GRIN1/GRIN2B (Homo sapiens) (UniProt Q05586+Q13224); assay: Inhibition of GluN1/GluN2B receptor (unknown origin) expressed in Xenopus laevis oocytes assessed as inhibition of glutamate/glycine-induced current at 3 uM by two-electrode voltage clamp method; values are per cent of control; conditions: Oocyte
[6] = biological target: Glutamate receptor ionotropic, NMDA 2B (Rattus norvegicus, UniProt P35439+Q00960); assay: Negative allosteric modulation of recombinant rat GluN2B receptor expressed in Xenopus laevis oocytes by two-electrode voltage clamp method; assay type: cell-based, Oocyte
Sequence of Glutamate receptor ionotropic, NMDA 2B (Q00960 whole entry, one chain of several): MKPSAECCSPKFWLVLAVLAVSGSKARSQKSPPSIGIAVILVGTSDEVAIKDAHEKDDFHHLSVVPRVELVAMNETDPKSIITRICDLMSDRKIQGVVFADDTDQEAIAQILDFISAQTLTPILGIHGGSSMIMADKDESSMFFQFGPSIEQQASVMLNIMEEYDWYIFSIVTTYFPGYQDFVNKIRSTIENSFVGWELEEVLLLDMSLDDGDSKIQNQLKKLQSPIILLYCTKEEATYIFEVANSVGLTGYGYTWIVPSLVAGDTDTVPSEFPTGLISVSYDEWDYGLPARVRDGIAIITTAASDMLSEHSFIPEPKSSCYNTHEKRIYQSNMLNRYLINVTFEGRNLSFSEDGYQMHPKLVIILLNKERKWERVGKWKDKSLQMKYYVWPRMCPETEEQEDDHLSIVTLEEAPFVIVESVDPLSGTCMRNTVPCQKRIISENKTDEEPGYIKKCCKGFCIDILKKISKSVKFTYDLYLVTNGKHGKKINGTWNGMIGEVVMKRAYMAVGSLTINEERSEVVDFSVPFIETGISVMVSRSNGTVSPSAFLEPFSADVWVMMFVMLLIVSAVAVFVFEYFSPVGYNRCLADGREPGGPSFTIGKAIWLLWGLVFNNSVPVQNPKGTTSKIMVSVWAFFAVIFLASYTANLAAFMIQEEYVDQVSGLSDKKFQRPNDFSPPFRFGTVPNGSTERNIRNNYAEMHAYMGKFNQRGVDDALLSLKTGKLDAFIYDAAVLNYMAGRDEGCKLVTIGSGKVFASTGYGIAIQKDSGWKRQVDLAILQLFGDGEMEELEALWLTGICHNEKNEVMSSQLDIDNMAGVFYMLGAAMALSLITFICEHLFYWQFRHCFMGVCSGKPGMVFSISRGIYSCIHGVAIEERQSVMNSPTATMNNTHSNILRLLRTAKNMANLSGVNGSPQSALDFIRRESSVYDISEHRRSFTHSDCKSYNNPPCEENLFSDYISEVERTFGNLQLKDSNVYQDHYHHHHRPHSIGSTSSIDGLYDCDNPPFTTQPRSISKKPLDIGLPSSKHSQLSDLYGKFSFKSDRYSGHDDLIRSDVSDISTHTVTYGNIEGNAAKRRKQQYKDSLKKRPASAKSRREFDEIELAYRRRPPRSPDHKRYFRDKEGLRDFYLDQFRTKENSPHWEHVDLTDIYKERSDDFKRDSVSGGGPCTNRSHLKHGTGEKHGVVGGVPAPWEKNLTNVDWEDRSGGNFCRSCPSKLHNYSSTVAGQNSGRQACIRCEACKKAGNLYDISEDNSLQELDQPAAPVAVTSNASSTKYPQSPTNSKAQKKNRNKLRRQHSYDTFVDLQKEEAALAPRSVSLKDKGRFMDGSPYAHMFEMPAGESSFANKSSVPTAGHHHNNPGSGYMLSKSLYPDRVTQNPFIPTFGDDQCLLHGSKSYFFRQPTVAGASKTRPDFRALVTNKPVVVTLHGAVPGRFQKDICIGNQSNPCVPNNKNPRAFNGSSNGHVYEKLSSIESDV
In short: (§2)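 Two-electrode voltage clamp of Xenopus oocytes expressing rat GluN1 with GluN2A, 2B, 2C or 2D. Holding potential −40 mV in recording solution (mM: 90 NaCl, 1 KCl, 0.5 BaCl2, 0.005 EDTA, 10 HEPES, pH 7.4, 23 °C). Compounds diluted from 20 mM DMSO stocks to 0.05–0.1% final DMSO. IC50 from a Hill fit to the averaged composite concentration–response curve, 5–24 oocytes from 2–4 frogs.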

Rattus norvegicus [7] = species on record: Rattus norvegicus; assay: Selectivity ratio of IC50 for recombinant rat GluN2A receptor to IC50 for recombinant rat GluN2D receptor
In short: (§3)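 Rat GluN1 co-expressed with GluN2A, GluN2B or GluN2D in Xenopus oocytes. Two-electrode voltage clamp at −40 mV in 90 NaCl, 1 KCl, 0.5 BaCl2, 0.005 EDTA, 10 HEPES (mM), pH 7.4, 23 °C; final DMSO 0.1–0.05%. IC50s came from Hill fits to averaged composite concentration-response curves (5–24 oocytes, 2–4 frogs). Ratio is GluN2A or GluN2B IC50 over GluN2D IC50.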

[8] = biological target: Ionotropic glutamate receptor NMDA 1/2D (Homo sapiens) (UniProt Q05586+O15399); assay: Inhibition of GluN1/GluN2D receptor (unknown origin) expressed in Xenopus laevis oocytes assessed as inhibition of glutamate/glycine-induced current at 3 uM by two-electrode voltage clamp method; values are per cent of control; conditions: Oocyte
[9] = biological target: Glutamate receptor ionotropic, NMDA 2D (Rattus norvegicus, UniProt P35439+Q62645); assay: Negative allosteric modulation of recombinant rat GluN2D receptor expressed in Xenopus laevis oocytes by two-electrode voltage clamp method; assay type: cell-based, Oocyte
In short: as §2

[10] = biological target: Ionotropic glutamate receptor NMDA 1/2C (Homo sapiens) (UniProt Q05586+Q14957); assay: Inhibition of GluN1/GluN2C receptor (unknown origin) expressed in Xenopus laevis oocytes assessed as inhibition of glutamate/glycine-induced current at 3 uM by two-electrode voltage clamp method; values are per cent of control; conditions: Oocyte
[11] = biological target: Glutamate receptor 4 (Homo sapiens) (UniProt P48058); assay: Inhibition of GluA4 receptor (unknown origin) expressed in Xenopus laevis oocytes assessed as inhibition of glutamate-induced current at 3 uM by two-electrode voltage clamp method; values are per cent of control; conditions: Oocyte
[12] = biological target: Glutamate receptor ionotropic, NMDA 2C (Rattus norvegicus, UniProt P35439+Q00961); assay: Negative allosteric modulation of recombinant rat GluN2C receptor expressed in Xenopus laevis oocytes by two-electrode voltage clamp method; assay type: cell-based, Oocyte
In short: as §2

Plasma [13] = assay: Metabolic stability in mouse plasma after 2 hrs; assay type: ADME, cell-free
In short: as §1

[14] = biological target: Neuronal acetylcholine receptor; alpha3/beta4 (Homo sapiens) (UniProt P30926+P32297); assay: Inhibition of human nicotinic acetylcholine receptor subunit alpha-3 beta-4 expressed in Xenopus laevis oocytes assessed as inhibition of acetylcholine-induced current at 3 uM by two-electrode voltage clamp method; values are per cent of control; conditions: Oocyte
Rattus norvegicus [15] = species on record: Rattus norvegicus; assay: Selectivity ratio of IC50 for recombinant rat GluN2B receptor to IC50 for recombinant rat GluN2D receptor
In short: as §3

[16] = biological target: Neuronal acetylcholine receptor subunit alpha-7 (Homo sapiens) (UniProt P36544); assay: Inhibition of human nicotinic acetylcholine receptor subunit alpha-7 expressed in Xenopus laevis oocytes assessed as inhibition of acetylcholine-induced current at 3 uM by two-electrode voltage clamp method; values are per cent of control; conditions: Oocyte
Sequence of Neuronal acetylcholine receptor subunit alpha-7 (Homo sapiens) (P36544 whole entry): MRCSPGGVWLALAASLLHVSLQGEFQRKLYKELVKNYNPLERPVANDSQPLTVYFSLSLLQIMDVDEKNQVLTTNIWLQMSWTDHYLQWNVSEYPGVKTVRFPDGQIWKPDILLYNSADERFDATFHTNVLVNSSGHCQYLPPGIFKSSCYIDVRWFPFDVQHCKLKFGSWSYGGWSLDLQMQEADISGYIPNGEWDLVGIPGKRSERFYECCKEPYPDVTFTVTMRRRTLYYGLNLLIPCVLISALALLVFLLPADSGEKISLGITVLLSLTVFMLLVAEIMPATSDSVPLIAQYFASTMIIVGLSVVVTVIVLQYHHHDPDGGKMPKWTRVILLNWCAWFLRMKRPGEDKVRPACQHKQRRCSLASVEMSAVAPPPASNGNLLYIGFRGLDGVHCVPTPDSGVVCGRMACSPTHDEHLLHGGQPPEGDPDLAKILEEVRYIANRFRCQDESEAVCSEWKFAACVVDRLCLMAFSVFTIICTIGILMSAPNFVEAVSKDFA

[17] = biological target: Glutamate receptor 3 (Homo sapiens) (UniProt P42263); assay: Inhibition of GluA3 receptor (unknown origin) expressed in Xenopus laevis oocytes assessed as inhibition of glutamate-induced current at 3 uM by two-electrode voltage clamp method; values are per cent of control; conditions: Oocyte
Sequence of Glutamate receptor 3 (Homo sapiens) (P42263 whole entry): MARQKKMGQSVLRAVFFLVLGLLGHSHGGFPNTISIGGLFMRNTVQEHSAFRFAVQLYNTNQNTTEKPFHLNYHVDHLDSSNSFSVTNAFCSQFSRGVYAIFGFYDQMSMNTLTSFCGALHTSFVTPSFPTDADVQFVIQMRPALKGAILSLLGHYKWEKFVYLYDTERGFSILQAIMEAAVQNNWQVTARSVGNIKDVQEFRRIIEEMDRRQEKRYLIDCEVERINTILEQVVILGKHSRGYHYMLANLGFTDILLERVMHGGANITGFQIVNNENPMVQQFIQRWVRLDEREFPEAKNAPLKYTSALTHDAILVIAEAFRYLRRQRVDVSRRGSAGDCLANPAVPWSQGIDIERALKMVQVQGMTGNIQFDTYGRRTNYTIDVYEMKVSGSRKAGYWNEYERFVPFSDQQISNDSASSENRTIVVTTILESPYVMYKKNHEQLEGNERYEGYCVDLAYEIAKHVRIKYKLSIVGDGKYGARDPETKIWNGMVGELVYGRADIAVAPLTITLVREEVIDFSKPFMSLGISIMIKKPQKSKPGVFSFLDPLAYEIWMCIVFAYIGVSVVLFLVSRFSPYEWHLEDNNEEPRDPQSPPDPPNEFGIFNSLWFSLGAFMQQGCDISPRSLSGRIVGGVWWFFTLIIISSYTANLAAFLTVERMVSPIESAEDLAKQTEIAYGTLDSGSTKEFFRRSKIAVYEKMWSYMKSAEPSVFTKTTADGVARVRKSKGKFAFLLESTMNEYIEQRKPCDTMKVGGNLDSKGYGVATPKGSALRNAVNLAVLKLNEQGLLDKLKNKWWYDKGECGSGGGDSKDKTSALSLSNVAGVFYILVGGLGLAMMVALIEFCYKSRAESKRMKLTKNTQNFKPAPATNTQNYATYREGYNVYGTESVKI

[18] = biological target: Kappa-type opioid receptor (Homo sapiens, UniProt P41145); assay: Inhibition of kappa-type opioid receptor (unknown origin)
Sequence of Kappa-type opioid receptor (P41145 whole entry): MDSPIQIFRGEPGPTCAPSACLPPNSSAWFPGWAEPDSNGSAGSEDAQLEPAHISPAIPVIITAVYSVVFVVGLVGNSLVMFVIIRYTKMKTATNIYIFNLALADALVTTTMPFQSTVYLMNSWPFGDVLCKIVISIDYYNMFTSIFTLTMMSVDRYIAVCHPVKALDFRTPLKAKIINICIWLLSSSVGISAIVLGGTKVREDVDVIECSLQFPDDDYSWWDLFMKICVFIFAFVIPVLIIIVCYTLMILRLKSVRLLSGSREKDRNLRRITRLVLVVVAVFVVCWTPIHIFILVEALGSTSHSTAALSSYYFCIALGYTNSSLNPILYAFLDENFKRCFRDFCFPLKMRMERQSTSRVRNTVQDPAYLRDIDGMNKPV
In short: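 Radioligand panel screening was run through the NIMH Psychoactive Drug Screening Program with compounds at 5 µM.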

[19] = biological target: Glycine receptor subunit alpha-1 (Homo sapiens) (UniProt P23415); assay: Inhibition of glycine receptor subunit alpha-1 (unknown origin) expressed in Xenopus laevis oocytes assessed as inhibition of glycine-induced current at 3 uM by two-electrode voltage clamp method; values are per cent of control; conditions: Oocyte
[20] = biological target: 5-hydroxytryptamine receptor 3A (Homo sapiens) (UniProt P46098); assay: Inhibition of serotonin 5-HT3A receptor (unknown origin) expressed in Xenopus laevis oocytes assessed as inhibition of serotonin-induced current at 3 uM by two-electrode voltage clamp method; values are per cent of control; conditions: Oocyte
Sequence of 5-hydroxytryptamine receptor 3A (Homo sapiens) (P46098 whole entry): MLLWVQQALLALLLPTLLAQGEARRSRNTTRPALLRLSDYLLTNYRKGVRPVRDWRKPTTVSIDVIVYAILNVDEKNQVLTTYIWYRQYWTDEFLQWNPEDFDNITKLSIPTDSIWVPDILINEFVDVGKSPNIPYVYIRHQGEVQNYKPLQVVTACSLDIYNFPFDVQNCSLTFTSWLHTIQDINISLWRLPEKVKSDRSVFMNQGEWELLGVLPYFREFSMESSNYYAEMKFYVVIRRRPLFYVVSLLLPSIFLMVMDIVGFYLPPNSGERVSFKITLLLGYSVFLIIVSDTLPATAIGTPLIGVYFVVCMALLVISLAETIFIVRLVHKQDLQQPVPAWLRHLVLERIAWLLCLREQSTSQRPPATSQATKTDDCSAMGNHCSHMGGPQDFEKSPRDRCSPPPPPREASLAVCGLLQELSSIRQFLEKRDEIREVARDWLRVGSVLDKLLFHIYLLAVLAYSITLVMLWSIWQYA

[21] = biological target: P2X purinoceptor 2 (Rattus norvegicus) (UniProt P49653); assay: Inhibition of rat purinergic receptor P2X subunit-2 expressed in Xenopus laevis oocytes assessed as inhibition of ATP-induced current at 3 uM by two-electrode voltage clamp method; values are per cent of control; conditions: Oocyte
Sequence of P2X purinoceptor 2 (Rattus norvegicus) (P49653 whole entry): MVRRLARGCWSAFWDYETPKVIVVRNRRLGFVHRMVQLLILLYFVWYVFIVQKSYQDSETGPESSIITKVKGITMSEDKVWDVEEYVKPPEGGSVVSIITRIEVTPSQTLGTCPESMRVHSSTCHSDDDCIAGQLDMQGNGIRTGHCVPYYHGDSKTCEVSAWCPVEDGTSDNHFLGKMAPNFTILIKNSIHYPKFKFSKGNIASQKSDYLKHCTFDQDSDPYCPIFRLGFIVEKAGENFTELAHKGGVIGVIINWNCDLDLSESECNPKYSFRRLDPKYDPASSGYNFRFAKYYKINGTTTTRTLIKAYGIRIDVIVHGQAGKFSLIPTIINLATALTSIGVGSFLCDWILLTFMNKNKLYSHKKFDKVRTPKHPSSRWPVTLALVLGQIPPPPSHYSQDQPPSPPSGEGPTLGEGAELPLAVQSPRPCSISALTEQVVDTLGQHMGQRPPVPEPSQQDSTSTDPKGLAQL

SMILES	residual activity [1] [%]	residual activity [2] [%]	Stability (Plasma [3])	residual activity [4] [%]	residual activity [5] [%]	IC50 [6] [µM]	Ratio IC50 (Rattus norvegicus [7])	residual activity [8] [%]	IC50 [9] [nM]	residual activity [10] [%]	residual activity [11] [%]	IC50 [12] [nM]	Stability (Plasma [13])	residual activity [14] [%]	Ratio IC50 (Rattus norvegicus [15])	residual activity [16] [%]	residual activity [17] [%]	Ki [18] [µM]	residual activity [19] [%]	residual activity [20] [%]	other results
O=C(O)CCC(=O)N1N=C(c2c(-c3ccc(Cl)cc3)c3ccccc3[nH]c2=O)CC1c1ccc(Cl)cc1 (racemic)	79	113	Stable	94	79	22	48	14	440	21	96	770	Stable	77	50	82	99	> 10	101	95	residual activity [21]: 97%
O=C(O)/C=C/C(=O)N1N=C(c2c(-c3ccc(Br)cc3)c3ccccc3[nH]c2=O)CC1c1ccc(Cl)cc1 (racemic)	82	100	Stable	98	98	12	23	14	190	26	97	200	Stable	87	63	64	100	> 10	99	95	residual activity [21]: 96%
